Data: ChEMBL document CHEMBL1777751, “Virtual screening and further development of novel ALK inhibitors” (Bioorg Med Chem, 2011)
Values belong to the molecule of their own block, whether it stands above or below them.

What was measured:
[1] = target: Tyrosine-protein kinase JAK3 (Homo sapiens) (UniProt P52333); test: Inhibition of JAK3 at 4 uM by mobility shift assay
Outline: (§1)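 Tyrosine kinase panel run by a contract lab. Each enzyme was incubated with 1 mM ATP and 1 µM of its appropriate peptide substrate, and the product was then read by mobility shift.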

[2] = target: Tyrosine-protein kinase ABL1 (Homo sapiens) (UniProt P00519); test: Inhibition of ABL at 4 uM by mobility shift assay; outline: as §1
[3] = target: Ephrin type-B receptor 4 (Homo sapiens) (UniProt P54760); test: Inhibition of EPHB4 at 4 uM by mobility shift assay
[4] = target: Angiopoietin-1 receptor (Homo sapiens) (UniProt Q02763); test: Inhibition of TIE2 at 4 uM by mobility shift assay; outline: as §1
[5] = target: Tyrosine-protein kinase SYK (Homo sapiens) (UniProt P43405); test: Inhibition of SYK at 4 uM by mobility shift assay; outline: as §1
[6] = target: Ephrin type-A receptor 2 (Homo sapiens) (UniProt P29317); test: Inhibition of EPHA2 at 4 uM by mobility shift assay; outline: as §1
[7] = target: Insulin receptor (Homo sapiens) (UniProt P06213); test: Inhibition of INSR at 4 uM by mobility shift assay; outline: as §1
[8] = target: Insulin-like growth factor 1 receptor (Homo sapiens) (UniProt P08069); test: Inhibition of IGF-1R at 4 uM by mobility shift assay; outline: as §1
[9] = target: Tyrosine-protein kinase ITK/TSK (Homo sapiens) (UniProt Q08881); test: Inhibition of ITK at 4 uM by mobility shift assay; outline: as §1
[10] = target: T1, ALK tyrosine kinase receptor (Homo sapiens, UniProt Q9UM73); test: Inhibition of ALK using FL-Peptide 13, 5-FAM-KKSRGDYMTMQIG-CONH2 substrate after 60 mins by mobility shift assay
Target sequence in this assay (Q9UM73 whole entry): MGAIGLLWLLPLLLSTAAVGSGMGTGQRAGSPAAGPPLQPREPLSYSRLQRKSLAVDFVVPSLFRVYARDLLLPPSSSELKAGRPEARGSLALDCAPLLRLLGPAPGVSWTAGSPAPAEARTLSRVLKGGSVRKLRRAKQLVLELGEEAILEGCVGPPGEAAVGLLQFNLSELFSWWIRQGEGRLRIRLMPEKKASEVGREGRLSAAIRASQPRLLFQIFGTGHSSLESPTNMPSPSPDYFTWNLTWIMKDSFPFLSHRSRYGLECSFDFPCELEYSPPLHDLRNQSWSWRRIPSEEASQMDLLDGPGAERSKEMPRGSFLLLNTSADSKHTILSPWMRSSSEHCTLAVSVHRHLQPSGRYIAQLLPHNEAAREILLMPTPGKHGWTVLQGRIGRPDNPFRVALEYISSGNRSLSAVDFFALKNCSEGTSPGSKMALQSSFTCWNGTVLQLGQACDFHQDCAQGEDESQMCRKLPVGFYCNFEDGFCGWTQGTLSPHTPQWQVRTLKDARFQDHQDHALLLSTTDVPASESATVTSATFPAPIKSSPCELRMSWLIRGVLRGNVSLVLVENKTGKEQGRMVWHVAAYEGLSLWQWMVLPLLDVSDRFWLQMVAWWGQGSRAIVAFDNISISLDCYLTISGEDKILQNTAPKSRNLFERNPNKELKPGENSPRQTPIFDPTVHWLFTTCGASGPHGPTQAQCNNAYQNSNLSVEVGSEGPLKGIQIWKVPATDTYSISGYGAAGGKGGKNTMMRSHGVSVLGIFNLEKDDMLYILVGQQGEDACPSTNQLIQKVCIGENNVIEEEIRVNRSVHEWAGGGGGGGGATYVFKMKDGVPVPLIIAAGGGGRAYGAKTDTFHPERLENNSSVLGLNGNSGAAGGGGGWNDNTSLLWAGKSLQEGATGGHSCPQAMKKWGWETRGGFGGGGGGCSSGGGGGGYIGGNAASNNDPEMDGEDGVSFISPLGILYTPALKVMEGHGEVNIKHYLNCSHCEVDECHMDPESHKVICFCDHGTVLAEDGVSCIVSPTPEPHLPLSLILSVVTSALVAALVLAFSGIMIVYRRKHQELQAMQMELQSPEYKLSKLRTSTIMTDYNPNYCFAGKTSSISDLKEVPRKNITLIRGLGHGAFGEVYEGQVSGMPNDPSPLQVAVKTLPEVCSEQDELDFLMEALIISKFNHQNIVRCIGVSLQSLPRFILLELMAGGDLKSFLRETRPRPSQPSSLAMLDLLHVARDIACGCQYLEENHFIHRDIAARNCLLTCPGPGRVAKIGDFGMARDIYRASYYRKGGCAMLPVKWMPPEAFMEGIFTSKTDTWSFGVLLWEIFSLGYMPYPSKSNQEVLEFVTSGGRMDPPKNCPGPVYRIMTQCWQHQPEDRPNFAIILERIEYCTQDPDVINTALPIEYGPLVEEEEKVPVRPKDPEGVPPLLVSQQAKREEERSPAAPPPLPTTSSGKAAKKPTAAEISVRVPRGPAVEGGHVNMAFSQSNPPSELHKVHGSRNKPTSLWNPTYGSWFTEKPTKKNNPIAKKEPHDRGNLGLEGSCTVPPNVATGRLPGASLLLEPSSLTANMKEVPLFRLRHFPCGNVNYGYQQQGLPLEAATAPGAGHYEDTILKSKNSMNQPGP

[11] = target: Platelet-derived growth factor receptor alpha (Homo sapiens) (UniProt P16234); test: Inhibition of PDGFRa at 4 uM by mobility shift assay; outline: as §1
[12] = target: Tyrosine-protein kinase Lck (Homo sapiens) (UniProt P06239); test: Inhibition of LCK at 4 uM by mobility shift assay; outline: as §1
[13] = target: Proto-oncogene tyrosine-protein kinase Src (Homo sapiens) (UniProt P12931); test: Inhibition of SRC at 4 uM by mobility shift assay; outline: as §1
[14] = target: Tyrosine-protein kinase CSK (Homo sapiens) (UniProt P41240); test: Inhibition of CSK at 4 uM by mobility shift assay; outline: as §1
[15] = target: Epidermal growth factor receptor (Homo sapiens) (UniProt P00533); test: Inhibition of EGFR at 4 uM by mobility shift assay; outline: as §1
[16] = Inhibition of NPM1/ALK at 4 uM by mobility shift assay; outline: as §1
[17] = target: Tyrosine-protein kinase receptor TYRO3 (Homo sapiens) (UniProt Q06418); test: Inhibition of TYRO3 at 4 uM by mobility shift assay; outline: as §1
[18] = target: Vascular endothelial growth factor receptor 2 (Homo sapiens) (UniProt P35968); test: Inhibition of KDR at 4 uM by mobility shift assay; outline: as §1
[19] = target: Receptor-type tyrosine-protein kinase FLT3 (Homo sapiens) (UniProt P36888); test: Inhibition of FLT3 at 4 uM by mobility shift assay; outline: as §1
[20] = target: T1, ALK tyrosine kinase receptor; test: Inhibition of ALK at 4 uM by mobility shift assay; outline: as §1
Target sequence in this assay (Q9UM73 19-1620 limits assumed): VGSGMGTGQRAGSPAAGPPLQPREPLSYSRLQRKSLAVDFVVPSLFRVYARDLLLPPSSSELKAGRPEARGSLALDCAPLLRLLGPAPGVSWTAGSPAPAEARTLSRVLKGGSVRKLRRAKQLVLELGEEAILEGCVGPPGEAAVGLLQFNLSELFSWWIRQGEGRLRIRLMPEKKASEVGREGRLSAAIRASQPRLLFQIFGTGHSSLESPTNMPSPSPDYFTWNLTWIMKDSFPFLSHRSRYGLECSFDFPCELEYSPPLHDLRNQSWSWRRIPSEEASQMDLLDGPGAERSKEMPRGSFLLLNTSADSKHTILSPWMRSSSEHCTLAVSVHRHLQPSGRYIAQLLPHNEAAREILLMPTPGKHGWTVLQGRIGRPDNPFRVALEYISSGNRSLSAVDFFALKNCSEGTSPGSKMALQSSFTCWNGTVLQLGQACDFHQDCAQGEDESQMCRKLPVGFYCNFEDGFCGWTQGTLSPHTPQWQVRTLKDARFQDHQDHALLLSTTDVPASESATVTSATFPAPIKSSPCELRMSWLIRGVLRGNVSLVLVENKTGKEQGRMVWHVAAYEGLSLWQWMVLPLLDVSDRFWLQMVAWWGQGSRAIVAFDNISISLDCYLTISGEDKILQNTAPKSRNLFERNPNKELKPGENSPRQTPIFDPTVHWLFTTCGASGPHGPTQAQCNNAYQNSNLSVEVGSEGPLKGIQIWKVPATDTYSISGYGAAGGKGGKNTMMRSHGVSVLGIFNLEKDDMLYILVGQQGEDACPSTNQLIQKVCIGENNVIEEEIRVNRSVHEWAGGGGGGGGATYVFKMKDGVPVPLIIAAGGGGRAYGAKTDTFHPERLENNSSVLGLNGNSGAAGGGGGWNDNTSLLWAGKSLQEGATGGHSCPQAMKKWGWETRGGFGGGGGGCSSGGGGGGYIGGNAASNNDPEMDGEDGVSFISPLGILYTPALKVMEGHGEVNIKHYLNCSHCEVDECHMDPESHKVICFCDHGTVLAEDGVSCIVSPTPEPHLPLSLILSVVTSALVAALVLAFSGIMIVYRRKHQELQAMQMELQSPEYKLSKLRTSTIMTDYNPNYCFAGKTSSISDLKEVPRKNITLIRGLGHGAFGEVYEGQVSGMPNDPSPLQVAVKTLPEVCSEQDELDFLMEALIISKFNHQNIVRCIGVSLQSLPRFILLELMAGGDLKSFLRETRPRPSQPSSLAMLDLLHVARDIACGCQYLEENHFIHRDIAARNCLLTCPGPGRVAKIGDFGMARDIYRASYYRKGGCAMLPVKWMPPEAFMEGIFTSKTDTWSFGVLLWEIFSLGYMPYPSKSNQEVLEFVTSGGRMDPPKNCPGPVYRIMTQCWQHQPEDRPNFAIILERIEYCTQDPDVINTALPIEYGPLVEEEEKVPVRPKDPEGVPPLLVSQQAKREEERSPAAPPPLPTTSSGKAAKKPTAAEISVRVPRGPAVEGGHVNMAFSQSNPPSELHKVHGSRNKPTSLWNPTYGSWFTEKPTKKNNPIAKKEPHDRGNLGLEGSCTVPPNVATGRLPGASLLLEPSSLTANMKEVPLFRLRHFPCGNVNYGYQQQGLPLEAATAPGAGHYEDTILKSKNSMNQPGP

[21] = target: Fibroblast growth factor receptor 1 (Homo sapiens) (UniProt P11362); test: Inhibition of FGFR1 at 4 uM by mobility shift assay; outline: as §1
[22] = target: Hepatocyte growth factor receptor (Homo sapiens) (UniProt P08581); test: Inhibition of MET at 4 uM by mobility shift assay; outline: as §1
[23] = target: T1, ALK tyrosine kinase receptor; test: Inhibition of EML4-ALK at 4 uM by mobility shift assay; outline: as §1
Target sequence in this assay (Q9UM73 19-1620 limits assumed): as above

[24] = target: Protein-tyrosine kinase 2-beta (Homo sapiens) (UniProt Q14289); test: Inhibition of PYK2 at 4 uM by mobility shift assay; outline: as §1
[25] = target: High affinity nerve growth factor receptor (Homo sapiens) (UniProt P04629); test: Inhibition of TRKA at 4 uM by mobility shift assay; outline: as §1
[26] = target: T1, ALK tyrosine kinase receptor; test: Inhibition of ALK using FL-Peptide 13, 5-FAM-KKSRGDYMTMQIG-CONH2 substrate at 10 uM after 60 mins by mobility shift assay
Outline: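 Recombinant ALK at 42 ng/mL, with 1.5 µM fluorescent peptide substrate and ATP. Buffer: 50 mM Hepes pH 7.4, 10 mM MgCl2, 1 mM DTT, 1% protease and 1% phosphatase inhibitor cocktails, 0.01% Brij-35. Compound was added in 5% DMSO. Incubated 60 min at room temperature, then read by mobility shift.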
Target sequence in this assay (Q9UM73 19-1620 limits assumed): as above

Sequence of Insulin-like growth factor 1 receptor (Homo sapiens) (P08069 31-736 limits assumed): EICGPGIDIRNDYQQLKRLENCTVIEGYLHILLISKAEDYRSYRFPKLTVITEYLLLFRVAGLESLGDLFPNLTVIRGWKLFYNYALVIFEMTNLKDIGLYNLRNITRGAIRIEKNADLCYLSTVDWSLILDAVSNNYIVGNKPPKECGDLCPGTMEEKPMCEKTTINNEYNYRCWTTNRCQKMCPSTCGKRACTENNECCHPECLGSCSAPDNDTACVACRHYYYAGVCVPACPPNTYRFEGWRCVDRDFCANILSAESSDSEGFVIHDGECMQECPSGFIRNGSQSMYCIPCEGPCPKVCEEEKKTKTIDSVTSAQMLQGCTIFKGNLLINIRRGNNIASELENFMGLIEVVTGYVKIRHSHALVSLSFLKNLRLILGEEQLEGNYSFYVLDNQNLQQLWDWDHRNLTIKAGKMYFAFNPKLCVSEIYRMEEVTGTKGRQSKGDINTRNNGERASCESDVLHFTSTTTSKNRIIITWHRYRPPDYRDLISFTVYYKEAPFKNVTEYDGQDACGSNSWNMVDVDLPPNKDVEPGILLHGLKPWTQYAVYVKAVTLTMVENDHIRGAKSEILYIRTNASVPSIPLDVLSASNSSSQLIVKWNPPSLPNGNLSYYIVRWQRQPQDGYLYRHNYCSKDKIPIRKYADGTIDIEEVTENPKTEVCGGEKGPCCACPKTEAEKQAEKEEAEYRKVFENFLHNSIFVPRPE
Sequence of Insulin-like growth factor 1 receptor (Homo sapiens) (P08069 741-1367 limits assumed): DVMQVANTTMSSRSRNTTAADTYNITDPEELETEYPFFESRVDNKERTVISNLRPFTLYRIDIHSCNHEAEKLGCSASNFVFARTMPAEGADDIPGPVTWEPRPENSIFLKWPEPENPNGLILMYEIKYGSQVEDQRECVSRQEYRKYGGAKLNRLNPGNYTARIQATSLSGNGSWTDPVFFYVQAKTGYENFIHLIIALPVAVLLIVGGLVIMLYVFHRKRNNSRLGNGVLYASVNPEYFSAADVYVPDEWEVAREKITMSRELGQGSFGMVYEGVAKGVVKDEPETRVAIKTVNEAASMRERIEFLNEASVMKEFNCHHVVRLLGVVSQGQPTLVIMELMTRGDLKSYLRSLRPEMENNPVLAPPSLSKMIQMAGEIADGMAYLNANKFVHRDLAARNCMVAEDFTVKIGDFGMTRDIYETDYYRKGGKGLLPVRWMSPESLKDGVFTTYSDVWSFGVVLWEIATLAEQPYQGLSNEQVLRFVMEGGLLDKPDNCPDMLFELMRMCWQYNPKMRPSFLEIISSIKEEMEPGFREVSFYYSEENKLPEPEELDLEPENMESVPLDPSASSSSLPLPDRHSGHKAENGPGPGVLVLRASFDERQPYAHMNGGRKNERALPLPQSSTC
Sequence of Tyrosine-protein kinase CSK (Homo sapiens) (P41240 2-450 limits assumed): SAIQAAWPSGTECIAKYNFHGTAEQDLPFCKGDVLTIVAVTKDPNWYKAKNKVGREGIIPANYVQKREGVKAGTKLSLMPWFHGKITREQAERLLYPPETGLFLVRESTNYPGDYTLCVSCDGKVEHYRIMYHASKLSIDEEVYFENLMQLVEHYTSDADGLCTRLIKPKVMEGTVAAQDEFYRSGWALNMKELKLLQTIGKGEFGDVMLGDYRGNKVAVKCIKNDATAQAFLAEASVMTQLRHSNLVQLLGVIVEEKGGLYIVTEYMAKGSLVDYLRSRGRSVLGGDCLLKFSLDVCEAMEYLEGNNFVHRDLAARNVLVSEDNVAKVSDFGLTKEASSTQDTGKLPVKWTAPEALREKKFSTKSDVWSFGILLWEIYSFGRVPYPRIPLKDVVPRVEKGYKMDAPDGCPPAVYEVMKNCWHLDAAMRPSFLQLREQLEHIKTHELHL

inhibition [1]: 9%
inhibition [2]: 5.1%
inhibition [3]: 5.1%
inhibition [4]: 14%
inhibition [5]: 58.5%
inhibition [6]: 4.9%
inhibition [7]: 97.2%
inhibition [8]: 91.2%
inhibition [9]: 34.2%
IC50 [10]: 0.0618 µM
inhibition [11]: 56.6%
inhibition [12]: 69.8%
inhibition [13]: 39%
inhibition [14]: -6.5%
inhibition [15]: -2.3%
inhibition [16]: 93.8%
inhibition [17]: 100%
inhibition [18]: 81.7%
inhibition [19]: 98.1%
inhibition [20]: 97.6%
inhibition [21]: 62.7%
inhibition [22]: 12.7%
inhibition [23]: 98.7%
inhibition [24]: 86.5%
inhibition [25]: 99.4%
Compound: Cc1cc(-c2cccc(N)c2)c(/C=C2\C(=O)Nc3ccccc32)[nH]1

IC50 [10]: 0.368 µM
Compound: Cc1cc(-c2ccc(N)cc2)c(/C=C2\C(=O)Nc3ccccc32)[nH]1

IC50 [10]: 1.73 µM
Compound: O=C1Nc2ccccc2/C1=C/c1c[nH]nc1-c1ccccc1

inhibition [26]: > 50%
Compound: CCc1nc(/C=C2\C(=O)Nc3ccccc32)c[nH]1

inhibition [26]: > 50%
Compound: Oc1c2ccccc2c2c3c(cccc13)N=N2

IC50 [10]: 0.415 µM
Compound: Cc1[nH]c(/C=C2\C(=O)Nc3ccccc32)c(C)c1-c1ccc(NCCN)cc1

IC50 [10]: 3.47 µM
Compound: CCOC(=O)c1ccc(Nc2nc(Nc3ccc(Cl)cc3)c3nccnc3n2)cc1

IC50 [10]: 8.66 µM
Compound: O=[N+]([O-])c1ccc2ncnc(Nc3ccc(O)cc3)c2c1

IC50 [10]: 2.4 µM
Compound: COc1cc2ncnc(Nc3ccc(O)cc3)c2cc1OC [WHI-P131]

inhibition [26]: > 50%
Compound: Oc1cc(C(O)O)c2cc(Oc3ccc4nc(O)cc(C(O)O)c4c3)ccc2n1

inhibition [26]: > 50%
Compound: CC(=O)COc1ccc2c(c1)O/C(=C\c1ccc([N+](=O)[O-])cc1)C2=O

inhibition [26]: > 50%
Compound: COc1cc(N2CCCC2)ccc1/C=C1\C(=O)NC(=O)N(c2cccnc2)C1=O

inhibition [26]: > 50%
Compound: O=C1c2c(cc(O)c(O)c2O)CCCC1O (stereo not given)

inhibition [26]: > 50%
IC50 [10]: 2.85 µM
Compound: Oc1ccc(Nc2ncnc3ccc(Br)cc23)cc1

IC50 [10]: 4.24 µM
Compound: Oc1ccc(Nc2nc(-c3ccccc3O)nc3ccccc23)cc1

IC50 [10]: 0.0891 µM
Compound: Cc1cc(-c2cccc(NCCN)c2)c(/C=C2\C(=O)Nc3ccccc32)[nH]1

IC50 [10]: 9.29 µM
Compound: CC1CN(Cc2c(-c3cccs3)[nH]c3ncccc23)CC(C)O1 (stereo not given)

Second part, the molecule before the results:

Compound: Cc1cc(-c2cccc(N)c2)c(/C=C2\C(=O)Nc3ccc(N)cc32)[nH]1
IC50 [10]: 0.0508 µM

Compound: NC(Cc1cc(O)c(O)cc1O)C(O)O (stereo not given)
inhibition [26]: > 50%

Compound: CCc1nc(C)c(/C=C2\C(=O)Nc3ccccc32)[nH]1
IC50 [10]: 1.38 µM

Compound: Cc1[nH]c(/C=C2\C(=O)Nc3ccccc32)c(C)c1-c1cccc(NCCN)c1
IC50 [10]: 0.604 µM

Compound: Cc1cc(-c2ccc(N)cc2)c(/C=C2\C(=O)Nc3ccc(N)cc32)[nH]1
IC50 [10]: 0.0683 µM

Compound: Oc1ccc(-n2cccc2)cc1C(O)O
inhibition [26]: > 50%

Compound: COc1cc2c(-c3ccc(O)cc3)nc3[nH]nc(C)c3c2cc1OC
IC50 [10]: ≤ 0.099 µM

Compound: Cn1cc(/C=C2\C(=O)Nc3ccccc32)c2ccccc21
inhibition [26]: > 50%

Compound: O=C1Nc2ccccc2/C1=C/c1c[nH]nc1-c1cccs1
inhibition [26]: > 50%

Compound: Cc1cc(-c2ccc(NCCN)cc2)c(/C=C2\C(=O)Nc3ccccc32)[nH]1
IC50 [10]: 0.149 µM

Compound: Oc1ccc(C2Oc3cc(O)cc(O)c3CC2O)cc1 (stereo not given)
inhibition [26]: > 50%

Compound: O=C(OCc1cc(=O)oc2cc(O)c(O)cc12)c1cc2ccccc2cc1O
inhibition [26]: > 50%

Compound: COc1cc(-c2nc3cc(C)ccn3c2/N=C/c2cc(Cl)ccc2O)ccc1O
IC50 [10]: 2.4 µM

Compound: Oc1ccccc1-c1nc(Nc2ccc(Cl)cc2)c2ccccc2n1
IC50 [10]: 6.46 µM

Compound: Cc1ccc(NC2=NC(=O)/C(=C3\C(=O)Nc4ccccc43)S2)cc1
IC50 [10]: 3.75 µM

Compound: Cc1[nH]c(/C=C2\C(=O)Nc3ccc(F)cc32)c(C)c1C(=O)O
IC50 [10]: 0.91 µM

Compound: COc1c(OCCN2CCCCC2)cc(F)c2c(-c3ccc(O)c(Cl)c3)nc3[nH]nc(C)c3c12
IC50 [10]: ≤ 0.099 µM

Compound: CN(C)S(=O)(=O)c1ccc2c(c1)/C(=C/c1cc3c([nH]1)CCCC3)C(=O)N2
IC50 [10]: 0.85 µM
